Test results: ChEMBL document CHEMBL1136376, “Identification of 2-aminobenzimidazole dimers as antibacterial agents” (2003)
Converted amounts (≈) assume the structure as drawn.

How the values were obtained:
Format in all cases: functional
Staphylococcus aureus = assay: Antibacterial activity against Staphylococcus aureus
Method in brief: (§1)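 Broth microdilution MIC run in duplicate. Overnight culture grown in appropriate medium was added to compound in 0.5% DMSO in water, giving about 10²–10³ CFU/well. Growth relative to a compound-free well was read as A595 after 20–24 h at 37 °C. MIC was reported as a range: complete inhibition at the upper concentration, viable cells at the lower. Strains: E. faecalis ATCC 29212, E. coli ATCC 25922, S. aureus ATCC 13709.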

Escherichia coli = assay: Antibacterial activity against Escherichia coli; method in brief: as §1
Streptococcus pyogenes = assay: Antibacterial activity against Streptococcus pyogenes
Enterococcus faecalis = assay: Antibacterial activity against Enterococcus faecalis; method in brief: as §1

| MIC (Staphylococcus aureus) [µM] | MIC (Escherichia coli) [µM] | MIC (Streptococcus pyogenes) [µM] | MIC (Enterococcus faecalis) [µM] | Structure (SMILES) |
| --- | --- | --- | --- | --- |
| > 100 | > 100 |  |  | COC(=O)c1ccc2c(c1)nc(N)n2CCCN(C)CCCn1c(N)nc2cc(C(=O)OC)ccc21 |
| 6 (≈ 3.09 µg/mL) | 12 (≈ 6.18 µg/mL) | 6 (≈ 3.09 µg/mL) | 6 (≈ 3.09 µg/mL) | CN(CCCNc1nc2cc(Cl)c(Cl)cc2[nH]1)CCCNc1nc2cc(Cl)c(Cl)cc2[nH]1 |
| > 100 | > 100 |  |  | Cc1ccc2nc(N)n(CCCN(C)CCCn3c(N)nc4ccc(C)cc43)c2c1 |
| > 100 | > 100 |  |  | Nc1nc2cc(Cl)c(Cl)cc2n1CCCOCCCn1c(N)nc2cc(Cl)c(Cl)cc21 |
| 50 (≈ 25.7 µg/mL) | 25 (≈ 12.8 µg/mL) | 25 (≈ 12.8 µg/mL) | 25 (≈ 12.8 µg/mL) | CN(CCCn1c(N)nc2cc(C(F)(F)F)ccc21)CCCn1c(N)nc2cc(C(F)(F)F)ccc21 |
| 12 (≈ 6.18 µg/mL) | 6 (≈ 3.09 µg/mL) | 6 (≈ 3.09 µg/mL) | 6 (≈ 3.09 µg/mL) | CN(CCCn1c(N)nc2cc(Cl)c(Cl)cc21)CCCn1c(N)nc2cc(Cl)c(Cl)cc21 |
| 100 (≈ 37.7 µg/mL) | 100 (≈ 37.7 µg/mL) |  |  | CN(CCCn1c(N)nc2ccccc21)CCCn1c(N)nc2ccccc21 |
| > 100 | > 100 |  |  | CN(CCCn1c(N)nc2cc(C#N)ccc21)CCCn1c(N)nc2cc(C#N)ccc21 |
| > 100 | > 100 |  |  | Nc1nc2cc(Cl)c(Cl)cc2n1CCCCCCCn1c(N)nc2cc(Cl)c(Cl)cc21 |
| > 100 | > 100 |  |  | CN(CCCn1c(N)nc2cc(Br)ccc21)CCCn1c(N)nc2cc(Br)ccc21 |
| 12 (≈ 5.85 µg/mL) | 6 (≈ 2.92 µg/mL) |  |  | CN(CCn1c(N)nc2cc(Cl)c(Cl)cc21)CCn1c(N)nc2cc(Cl)c(Cl)cc21 |
| 50 (≈ 24.3 µg/mL) | 100 (≈ 48.5 µg/mL) |  |  | CN(CCCn1cnc2cc(Cl)c(Cl)cc21)CCCn1cnc2cc(Cl)c(Cl)cc21 |
| > 100 | > 100 |  |  | COc1ccc2nc(N)n(CCCN(C)CCCn3c(N)nc4ccc(OC)cc43)c2c1 |
| 12 (≈ 5.85 µg/mL) | 25 (≈ 12.2 µg/mL) | 6 (≈ 2.92 µg/mL) | 1.5 (≈ 0.731 µg/mL) | CN(CCNc1nc2cc(Cl)c(Cl)cc2[nH]1)CCNc1nc2cc(Cl)c(Cl)cc2[nH]1 |
| 50 (≈ 22.3 µg/mL) | 50 (≈ 22.3 µg/mL) | 50 (≈ 22.3 µg/mL) | 50 (≈ 22.3 µg/mL) | CN(CCCn1c(N)nc2cc(Cl)ccc21)CCCn1c(N)nc2cc(Cl)ccc21 |
